The structures appear in SMILES notation. Active and inactive are the calls of the source.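 The calls were made as follows, unless noted: active = potentiation averaged over duplicate wells exceeding buffer-only control mean by more than 3 SD; inactive = the rest.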

Chain of Potassium voltage-gated channel subfamily KQT member 1 (Homo sapiens) (P51787 whole entry, looked up): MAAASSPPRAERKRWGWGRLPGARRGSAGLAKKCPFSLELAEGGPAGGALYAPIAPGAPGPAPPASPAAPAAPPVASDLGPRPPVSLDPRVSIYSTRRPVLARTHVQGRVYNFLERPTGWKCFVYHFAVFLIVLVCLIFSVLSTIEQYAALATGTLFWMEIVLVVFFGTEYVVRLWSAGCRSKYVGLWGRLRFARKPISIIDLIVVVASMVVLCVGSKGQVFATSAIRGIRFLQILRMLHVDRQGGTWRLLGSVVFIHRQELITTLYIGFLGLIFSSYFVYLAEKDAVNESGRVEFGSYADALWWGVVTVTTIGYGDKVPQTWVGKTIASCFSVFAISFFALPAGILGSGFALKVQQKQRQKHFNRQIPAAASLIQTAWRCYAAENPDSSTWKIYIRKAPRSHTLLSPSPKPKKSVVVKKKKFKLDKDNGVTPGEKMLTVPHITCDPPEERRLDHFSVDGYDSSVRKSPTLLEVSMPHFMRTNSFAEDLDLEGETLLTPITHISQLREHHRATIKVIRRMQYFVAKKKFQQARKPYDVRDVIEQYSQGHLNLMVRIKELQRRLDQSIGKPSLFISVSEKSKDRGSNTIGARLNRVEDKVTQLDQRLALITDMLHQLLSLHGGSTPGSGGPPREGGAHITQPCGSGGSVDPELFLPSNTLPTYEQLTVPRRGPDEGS

The target of the first assay is Potassium voltage-gated channel subfamily KQT member 1 (Homo sapiens) (UniProt P51787). As to the kind of experiment: KCNQ1 potassium channel potentiators, confirmation, FluxOR thallium flux, CHO cells, duplicates (AID 493007).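 As to outcome: cells depolarized by a potassium plus thallium sulfate stimulus after compound.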 To be noted: KCNQ1 cell line, FluxOR thallium flux fluorescence, at 10 µM; active compounds read high, % of reference activator effect, buffer zero. In short, it runs like this:
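System: KCNQ1-expressing CHO cell line; technique: kinetic thallium influx fluorescence with FluxOR dye, 10 s baseline, 110 s post-stimulus; timing: dye 90 min then compound 20 min, both at room temperature; controls: buffer-only wells as 0% and R-L3 activator as 100%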
On to `CCCCn1c(N)c(N(CC)C(=O)CSCc2c(C)noc2C)c(=O)[nH]c1=O`, for which the outcome was inactive.
For the molecule `CC(Sc1n[nH]c(N)n1)C(=O)NC1CCCCC1C` (stereo not given), the potentiation is 37% (active).
In the case of `COc1ccccc1C(=O)OCC(=O)Nc1ccc(Cl)cn1`, the outcome was inactive.
In the case of `COc1cccc(C(=O)NNC(=O)C(=O)Nc2cccc(Cl)c2C)c1`, the potentiation is 128% (active).
For `CN1CCN(CC/C=C2/c3ccccc3Sc3ccc(S(=O)(=O)N(C)C)cc32)CC1`, the outcome was inactive.
`CC(C)c1nc2n[nH]c(N)c2c2c1CCCC2`: the result was inactive.
As for `O=C(c1ccc(S(=O)(=O)N2CCCC2)cc1)N1CCN(c2cccc(Cl)c2)CC1`, the result was inactive.
Turning to `CCCOc1ccc(-c2c(=O)n(O)c3ccccc3[n+]2[O-])cc1`, the result was inactive.
As to `Cc1cccc(NC(=S)NC(=O)c2ccc(Br)o2)c1C`, the outcome was inactive.
As for `COCCn1cnc2c1c(=O)n(CC#N)c(=O)n2Cc1ccccc1`, the outcome was inactive.
Take `COc1ccc(-c2sc(C(=O)c3ccc(Cl)cc3Cl)cc2CC(=O)O)cc1`: the outcome was inactive.
As for `CC(C)c1ccc(C(=O)NC2=NCCS2)cc1`, the result was inactive.
For the molecule `COc1ccc(-c2cc(C(=O)Nc3c(Cl)cc(Cl)cc3Cl)c3ccccc3n2)cc1OC`, the outcome was inactive.
`CCOC(=O)/C(C)=N/NC(=O)c1ccc([N+](=O)[O-])cc1`: the potentiation was 157% (active).
On to `CCOC(=O)c1c(NC(=S)NCC2CCCO2)sc(C)c1C` (stereo not given), for which the outcome was inactive.
For `CC(=O)OC1OCCOC1NC(=S)Nc1ccc(C)cc1` (stereo not given), the outcome was inactive.
With `CCCCOC(=O)c1ccc(NC(=S)NC(=O)c2c(Cl)cnn2CC)cc1`, the potentiation was 196% (active).
Same read-out and setting: to `COc1cccc(OCC(=O)NNC(=O)C(=O)Nc2cccc(C)c2)c1` belongs 74.5% (active).
For the molecule `O=C(/C=C/c1ccccc1)C1C(=O)c2ccccc2C1=O`, the potentiation is 25.5% (active).
For `CCCc1cc(=O)n2[nH]cc(-c3ccc(Cl)cc3)c2n1`, the potentiation was 36% (active).
On to `CC(C)(C)CC(C)(C)NCC(O)COCCOc1ccc(Br)cc1` (stereo not given), for which the outcome was inactive.
As to `Cc1sc(-n2c(C)cc(/C=N/n3cnnc3)c2C)c(C#N)c1C`, the potentiation was 17.5% (active).
In the case of `COC(=O)[C@@H]1CCCN1C(=O)CCc1nnc(CCC2CCCCC2)o1`, the result was inactive.
In the case of `COC(=O)C1SCC2C(=O)N(Cc3ccc(F)cc3)CC(=O)N21` (stereo not given), the potentiation is 46.5% (active).
On the same count and under the same terms, to `COc1cccc(OCC(=O)NNC(=O)C(=O)Nc2ccc(OC)cc2OC)c1` belongs 55.5% (active).
In the case of `CCOC(=O)c1c(NC(=S)NCc2ccccc2)sc2c1CCN(C(=O)OCC)C2`, the result was inactive.
The same measure, in the same setting: to `O=C(NC1CCCC1)C(c1cccnc1)N(C(=O)c1csnn1)C1CC1` (stereo not given) belongs “inactive”; to `c1ccc(-n2cnc3cc(NCc4cccs4)ccc32)cc1`, “inactive”; to `Cc1ccc(NC(=O)CCS(=O)(=O)c2cccc3nonc23)c(Br)c1`, “inactive”.
Consider `CCOc1ccc(-c2c(=O)n(O)c3ccccc3[n+]2[O-])cc1`, for which the potentiation is 59.5% (active).
For `COc1ccc(NC(=O)C(=O)NNC(=O)c2ccc(Cl)cc2Cl)cc1`, the potentiation is 200% (active).
For the molecule `O=[N+]([O-])c1ccc(/C=C/C2=NN(c3ccccc3)C(c3ccco3)C2)o1` (stereo not given), the result was inactive.
On to `Cc1cccc(OCC(=O)O/N=C(\N)c2ccc(Cl)cc2)c1`, for which the outcome was inactive.
Consider `NNC(=O)c1sccc1OCc1ccc(Cl)cc1Cl`, for which the outcome was inactive.
On to `Cc1nc2c(c3c1[nH]c1ccccc13)C(=O)CC(C)(C)C2`, for which the result was inactive.
Take `CS(=O)(=O)c1ccc(C(=O)OCc2nnc(-c3ccc(Cl)cc3)o2)cc1[N+](=O)[O-]`: the potentiation is 30.5% (active).
Turning to `O=c1c2cccnc2n(-c2ccccc2)n1Cc1ccc(Cl)cc1`, the result was inactive.
Consider `CCOC(=O)CSc1nc2ccccc2c(=O)n1-c1ccc(C)cn1`, for which the outcome was inactive.
Take `S=c1[nH]cnc2scc(-c3ccc(Cl)cc3)c12`: the potentiation was 47% (active).
Still for that read-out and setting: to `CCOC(=O)c1c(-c2ccccc2)csc1NC(=S)NC` belongs 130% (active).

In the next assay the target is Potassium voltage-gated channel subfamily KQT member 2 (Rattus norvegicus) (UniProt O88943). The assay can be described thus: rat KCNQ2 channel potentiation, selectivity assay for KCNQ1 potentiator project, KCNQ2-CHO-K1 cells (AID 493009;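 active = mean duplicate potentiation above the buffer control mean plus 5 SD of buffer wells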;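 also: assay conditions were tuned for KCNQ1 rather than KCNQ2 modulators; signal is max minus min fluorescence divided by baseline after thallium stimulus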). The settings on record: FluxOR thallium flux fluorescence, at 10 µM; active compounds read high, scaled: buffer 0, activator control 100.
Chain of Potassium voltage-gated channel subfamily KQT member 2 (Rattus norvegicus) (O88943 whole entry, looked up): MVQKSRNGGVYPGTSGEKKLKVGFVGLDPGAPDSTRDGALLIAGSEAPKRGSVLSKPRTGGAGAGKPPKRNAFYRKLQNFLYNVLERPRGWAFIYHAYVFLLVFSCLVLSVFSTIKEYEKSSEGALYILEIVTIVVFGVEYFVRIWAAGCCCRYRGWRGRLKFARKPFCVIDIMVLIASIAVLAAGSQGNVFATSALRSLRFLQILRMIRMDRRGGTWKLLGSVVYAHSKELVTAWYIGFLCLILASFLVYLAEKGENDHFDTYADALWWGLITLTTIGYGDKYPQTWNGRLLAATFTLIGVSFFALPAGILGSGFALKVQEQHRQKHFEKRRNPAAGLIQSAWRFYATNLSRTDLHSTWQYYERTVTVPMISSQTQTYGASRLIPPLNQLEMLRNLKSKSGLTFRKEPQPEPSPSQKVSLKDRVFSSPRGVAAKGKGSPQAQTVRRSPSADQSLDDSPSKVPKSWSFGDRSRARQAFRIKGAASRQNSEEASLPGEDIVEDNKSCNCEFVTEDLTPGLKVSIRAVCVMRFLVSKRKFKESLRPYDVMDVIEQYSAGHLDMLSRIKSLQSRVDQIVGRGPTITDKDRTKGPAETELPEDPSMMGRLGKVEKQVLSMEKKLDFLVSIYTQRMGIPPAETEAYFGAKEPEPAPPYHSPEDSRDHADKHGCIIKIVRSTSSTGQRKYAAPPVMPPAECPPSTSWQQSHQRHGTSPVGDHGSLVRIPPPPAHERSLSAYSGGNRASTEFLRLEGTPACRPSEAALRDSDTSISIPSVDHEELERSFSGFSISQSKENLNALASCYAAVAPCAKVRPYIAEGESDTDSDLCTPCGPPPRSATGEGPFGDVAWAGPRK
Turning to `CCCCn1c(N)c(N(CC)C(=O)CSCc2c(C)noc2C)c(=O)[nH]c1=O`, the result was inactive.
With `CC(Sc1n[nH]c(N)n1)C(=O)NC1CCCCC1C` (stereo not given), the potentiation is 172% (active).
Consider `COc1ccccc1C(=O)OCC(=O)Nc1ccc(Cl)cn1`, for which the outcome was inactive.
Turning to `COc1cccc(C(=O)NNC(=O)C(=O)Nc2cccc(Cl)c2C)c1`, the potentiation was 299% (active).
Turning to `CN1CCN(CC/C=C2/c3ccccc3Sc3ccc(S(=O)(=O)N(C)C)cc32)CC1`, the result was inactive.
As for `CC(C)c1nc2n[nH]c(N)c2c2c1CCCC2`, the outcome was inactive.
For the molecule `O=C(c1ccc(S(=O)(=O)N2CCCC2)cc1)N1CCN(c2cccc(Cl)c2)CC1`, the outcome was inactive.
Regarding `CCCOc1ccc(-c2c(=O)n(O)c3ccccc3[n+]2[O-])cc1`, the potentiation was 243% (active).
Consider `Cc1cccc(NC(=S)NC(=O)c2ccc(Br)o2)c1C`, for which the result was inactive.
As to `COCCn1cnc2c1c(=O)n(CC#N)c(=O)n2Cc1ccccc1`, the result was inactive.
In the case of `COc1ccc(-c2sc(C(=O)c3ccc(Cl)cc3Cl)cc2CC(=O)O)cc1`, the outcome was inactive.
With `CC(C)c1ccc(C(=O)NC2=NCCS2)cc1`, the outcome was inactive.
Turning to `COc1ccc(-c2cc(C(=O)Nc3c(Cl)cc(Cl)cc3Cl)c3ccccc3n2)cc1OC`, the outcome was inactive.
For `CCOC(=O)/C(C)=N/NC(=O)c1ccc([N+](=O)[O-])cc1`, the potentiation is 349% (active).
For `CCOC(=O)c1c(NC(=S)NCC2CCCO2)sc(C)c1C` (stereo not given), the outcome was inactive.
As to `CC(=O)OC1OCCOC1NC(=S)Nc1ccc(C)cc1` (stereo not given), the result was inactive.
Turning to `CCCCOC(=O)c1ccc(NC(=S)NC(=O)c2c(Cl)cnn2CC)cc1`, the potentiation was 298% (active).
Take `COc1cccc(OCC(=O)NNC(=O)C(=O)Nc2cccc(C)c2)c1`: the potentiation is 224% (active).
On to `O=C(/C=C/c1ccccc1)C1C(=O)c2ccccc2C1=O`, for which the potentiation was 146% (active).
For `CCCc1cc(=O)n2[nH]cc(-c3ccc(Cl)cc3)c2n1`, the potentiation was 164% (active).
For the molecule `CC(C)(C)CC(C)(C)NCC(O)COCCOc1ccc(Br)cc1` (stereo not given), the outcome was inactive.
On to `Cc1sc(-n2c(C)cc(/C=N/n3cnnc3)c2C)c(C#N)c1C`, for which the result was inactive.
Regarding `COC(=O)[C@@H]1CCCN1C(=O)CCc1nnc(CCC2CCCCC2)o1`, the outcome was inactive.
Take `COC(=O)C1SCC2C(=O)N(Cc3ccc(F)cc3)CC(=O)N21` (stereo not given): the potentiation is 178% (active).
Same read-out and setting: to `COc1cccc(OCC(=O)NNC(=O)C(=O)Nc2ccc(OC)cc2OC)c1` belongs 222% (active).
For the molecule `CCOC(=O)c1c(NC(=S)NCc2ccccc2)sc2c1CCN(C(=O)OCC)C2`, the result was inactive.
Same read-out and setting: to `O=C(NC1CCCC1)C(c1cccnc1)N(C(=O)c1csnn1)C1CC1` (stereo not given) belongs “inactive”.
As to `c1ccc(-n2cnc3cc(NCc4cccs4)ccc32)cc1`, the outcome was inactive.
Still for that read-out and setting: to `Cc1ccc(NC(=O)CCS(=O)(=O)c2cccc3nonc23)c(Br)c1` belongs “inactive”.
On to `CCOc1ccc(-c2c(=O)n(O)c3ccccc3[n+]2[O-])cc1`, for which the potentiation is 254% (active).
On the same count and under the same terms, to `COc1ccc(NC(=O)C(=O)NNC(=O)c2ccc(Cl)cc2Cl)cc1` belongs 492% (active).
Take `O=[N+]([O-])c1ccc(/C=C/C2=NN(c3ccccc3)C(c3ccco3)C2)o1` (stereo not given): the outcome was inactive.
The same measure, in the same setting: to `Cc1cccc(OCC(=O)O/N=C(\N)c2ccc(Cl)cc2)c1` belongs “inactive”.
As for `NNC(=O)c1sccc1OCc1ccc(Cl)cc1Cl`, the outcome was inactive.
For the molecule `Cc1nc2c(c3c1[nH]c1ccccc13)C(=O)CC(C)(C)C2`, the result was inactive.
For `CS(=O)(=O)c1ccc(C(=O)OCc2nnc(-c3ccc(Cl)cc3)o2)cc1[N+](=O)[O-]`, the potentiation was 144% (active).
As to `O=c1c2cccnc2n(-c2ccccc2)n1Cc1ccc(Cl)cc1`, the result was inactive.
For the molecule `CCOC(=O)CSc1nc2ccccc2c(=O)n1-c1ccc(C)cn1`, the result was inactive.
As to `S=c1[nH]cnc2scc(-c3ccc(Cl)cc3)c12`, the potentiation was 191% (active).
For the molecule `CCOC(=O)c1c(-c2ccccc2)csc1NC(=S)NC`, the potentiation is 324% (active).

The values above are taken from PubChem BioAssay.
